How the values were obtained:
[1] = target: T1, Cyclic nucleotide-gated channel alpha-1 (Bos taurus, UniProt Q00194); experiment: Apparent dissociation constant against Cyclic nucleotide gated channel alpha 1 at +40 mV
T1 sequence (Q00194 whole entry): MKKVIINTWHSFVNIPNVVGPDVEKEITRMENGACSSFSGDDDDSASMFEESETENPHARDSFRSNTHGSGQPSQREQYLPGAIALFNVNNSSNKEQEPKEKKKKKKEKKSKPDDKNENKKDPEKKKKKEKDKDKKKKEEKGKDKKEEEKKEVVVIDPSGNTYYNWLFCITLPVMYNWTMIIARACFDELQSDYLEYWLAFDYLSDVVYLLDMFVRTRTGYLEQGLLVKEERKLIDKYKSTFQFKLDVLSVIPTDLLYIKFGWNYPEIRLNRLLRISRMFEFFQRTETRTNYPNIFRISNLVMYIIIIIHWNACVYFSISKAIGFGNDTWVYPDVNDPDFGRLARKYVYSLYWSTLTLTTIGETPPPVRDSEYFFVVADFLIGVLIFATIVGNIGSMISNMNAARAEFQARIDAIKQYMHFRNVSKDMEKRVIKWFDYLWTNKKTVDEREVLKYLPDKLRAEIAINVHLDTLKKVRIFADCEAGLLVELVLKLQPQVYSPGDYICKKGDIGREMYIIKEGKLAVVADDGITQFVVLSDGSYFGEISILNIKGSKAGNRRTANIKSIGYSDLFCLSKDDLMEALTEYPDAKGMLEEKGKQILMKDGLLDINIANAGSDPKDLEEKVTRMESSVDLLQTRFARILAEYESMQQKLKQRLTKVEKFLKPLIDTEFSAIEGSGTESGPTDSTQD
Summary of the method: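 Bovine CNGA1 cRNA injected (5-25 ng) into Xenopus oocytes kept at 18 °C; inside-out excised patches recorded 1-6 days later at room temperature. Identical pipet/bath solution: 130 mM NaCl, 2 mM HEPES, 1 mM EGTA, 0.02 mM EDTA, pH 7.6. Blocker added to bath with saturating cGMP; steps -80 to +40 mV. End-of-pulse current corrected for ion accumulation/depletion. KD from I+D/I-D = KD/(KD+[D]).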

[2] = target: T1, Cyclic nucleotide-gated channel alpha-1; experiment: Apparent dissociation constant against Cyclic nucleotide gated channel alpha 1 at 0 mV
Summary of the method: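 CNGA1 (bovine) expressed in Xenopus oocytes from 5-25 ng cRNA; inside-out patches at room temperature in symmetrical 130 mM NaCl, 2 mM HEPES, 1 mM EGTA, 0.02 mM EDTA, pH 7.6, saturating cGMP with blocker in bath. Depolarizations -80 to +60 mV in 10 mV steps. Fraction of current remaining fitted with Woodhull equation, giving KD at 0 mV and zδ.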

Row | Compound | Kd [1] | Kd [2]
1 | CN(C)CCOC(=O)c1ccc(NCCCCN)cc1 | 210 µM | 970 µM
2 | CC(=O)NCCCCNc1ccc(C(=O)OCCN(C)C)cc1 | 2500 µM | 4000 µM
3 | CN(C)CCOC(=O)c1ccc(N)cc1 | 2300 µM | 10000 µM

Now those with a lower Kd [1], led by results:

Row | Kd [1] | Kd [2] | Compound
4 | 3e-05 µM | 0.0069 µM | CCCCNc1ccc(C(=O)OCC[N+](C)(C)CCCNCCCN)cc1
5 | 3.1 µM | 5.4 µM | CCCCNc1ccc(C(=O)OCC[N+](C)(C)CCCC)cc1
6 | 0.074 µM | 1.4 µM | CCCCNc1ccc(C(=O)OCC[N+](C)(C)CCCN)cc1
